# Screens deposited in PubChem by several laboratories.
# ROMK mod – modulators of human ROMK potassium channel. B-score at 10 µM. Tet-inducible ROMK, thallium flux fluorescence; actives lie on both sides. P48048. 130,000 compounds, 2% hits;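 active means signal ratio slope over the read window, or its plate-corrected B-score, at least 3 SD from the plate mean, either direction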;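 further: B-score of the F/F0 ratio slope over 7 to 12 s after thallium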
# Target sequence (P48048 whole entry, looked up): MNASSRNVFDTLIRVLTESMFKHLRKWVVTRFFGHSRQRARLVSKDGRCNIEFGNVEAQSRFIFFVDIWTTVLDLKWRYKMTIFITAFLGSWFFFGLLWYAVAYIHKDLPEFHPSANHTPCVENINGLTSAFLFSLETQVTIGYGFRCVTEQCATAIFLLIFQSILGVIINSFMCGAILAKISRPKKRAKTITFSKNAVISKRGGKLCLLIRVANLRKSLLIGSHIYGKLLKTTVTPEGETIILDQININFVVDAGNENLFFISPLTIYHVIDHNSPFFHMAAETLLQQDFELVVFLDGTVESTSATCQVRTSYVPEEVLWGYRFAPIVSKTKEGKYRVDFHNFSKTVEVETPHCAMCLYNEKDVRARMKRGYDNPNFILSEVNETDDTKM
# HSV replic up – HSV replication enhancement; HSV replication augmentation in cells, fold increase; maximum fold increase; 220,000 compounds, 0.005% hits; AID 1956; in the data active means maximum fold increase above about 1.5; inconclusive means no clear call, values can overlap the other calls; tested in PC3 cells
# Insulin prom inh – TRM-6 insulin promoter activity inhibition. TRM-6 cells (human fetal islet line), insulin promoter-eGFP reporter, imaging; reporter expression induced with tamoxifen. 130,000 compounds, 0.9% hits. AID 1273. inhibition, % at 2 µM;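 active means inhibition above the mean plus 3 SD, with well images judged a real hit on visual review, cut at about 60% in these data, passing the limit was not always enough; inconclusive means inhibition over the cutoff but images rejected on review; inactive means inhibition not above the cutoff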
# MT stabilize HCS – microtubule stabilizers in HeLa cells | HeLa tubulin immunostaining HCS, 24 h; share of cells brighter than vehicle mean+2SD | % tubulin-high responders, % at 10 µM | 200,000 compounds, 0.83% hits;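 active means plate Z-score above 3 for both tubulin-high and condensed-nucleus cell shares, with cell loss under 80%, at 10 µM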;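 further: anti alpha tubulin signal scored within the nucleus-defined area of each cell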
# bCat nuc transl – beta-catenin nuclear translocation modulation. HeLa beta-catenin nuclear translocation, immunofluorescence imaging. nuclear translocation activity, % at 5 µM. 190,000 compounds, 0.3% hits;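 active means nuclear translocation activity above 50% at 5 µM, with a well cell count of 50 or more; inconclusive means wells under 50 cells across six images, flagged as toxic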;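 further: per-cell ratio of nuclear to cytoplasmic median beta-catenin stain intensity; plate controls were DMSO negative control for no effect and GSK-3 inhibitor IX positive control for full effect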
#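 Assay system: human HeLa cells, native beta-catenin; doses: 5 µM primary, 0.02–20 µM confirmation; incubation: compound treatment 24 h, 37°C, 5% CO2; technique: fluorescence imaging of beta-catenin antibody stain plus DAPI; measure: % activation, nuclear-to-cytoplasmic median beta-catenin signal ratio per cell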
# ROMK retest – retested hit modulating human ROMK potassium channel; shares compounds with ROMK mod; ROMK thallium flux, fluorescence ratio; stronger effect = lower value; normalized thallium flux (F/F0 slope) at 10 µM; 3,000 compounds, 54% hits; AID 1917;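 active means Flux at 10 µM at least 3 SD below or above vehicle control mean in one or both replicates; inconclusive means no clear call, values can overlap the other calls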
# * = called active by the depositor; i = inactive; ? = inconclusive; nt = not tested or not shown. Compounds with a hit are over-represented: about 2.4% of the library has one in this group of screens.
SMILES,ROMK mod,HSV replic up,Insulin prom inh,MT stabilize HCS,bCat nuc transl,ROMK retest
Cc1ccc2[nH]c(=O)c(CN(Cc3ccccc3)C(=S)NCCCN(C)C)cc2c1,-3.2*,i,33,4,-1,?
COc1cc(NC(=O)c2cc(-c3cccc(O)c3)on2)cc(OC)c1OC,nt,i,nt,5,3,nt
Fc1ccc(N2CCN(c3ncnc4c3nnn4Cc3ccccc3Cl)CC2)cc1,-2.7*,i,38,2,nt,0.066*
CSc1ccccc1NC(=O)CN1CCN(Cc2ccccc2)CC1,-3.1*,i,nt,3,-1,0.072
N#CC1(c2ccc(NC(=O)c3ccccc3)cc2)CCCC1,2.3*,i,nt,3,0,0.094
COc1cccc(/C=N\n2c(C)nnc2C)c1OC,nt,i,nt,4,-2,nt
CCC(C)[C@@H](N)C(=O)N/N=C/c1cccc2nccnc12 (stereo partly specified),nt,i,nt,nt,-2,nt
Cc1cc(C)c2c(c1)N[C@H](c1cccs1)[C@@H]1CCO[C@H]21,nt,i,nt,nt,1,nt
COC(=O)c1cc(C(=O)N2CCN(c3cccc(C)c3C)CC2)cc([N+](=O)[O-])c1,2.8*,i,nt,15*,91*,?
CC1(C)CC(=O)C2=C(C1)OC1OC(=O)CC21C (stereo unspecified),1.4*,i,nt,3,-2,0.091
COc1ccccc1OCC(=O)NN=C(Cc1ccccc1)Cc1ccccc1,-0.75,i,-10,1,nt,nt
Cc1ccc(/C=C(\C#N)C(=O)NCCN2CCOCC2)cc1,-3.2*,i,-4,2,-4,0.06*
CCSc1ncnc2c1sc1nc(-c3ccco3)c3c(c12)CC(C)(C)OC3,nt,nt,-20,2,-1,0.08
Cc1c(NC(=O)CC(=O)Nc2c(C)n(C)n(-c3ccccc3)c2=O)c(=O)n(-c2ccccc2)n1C,nt,i,-36,5,1,nt
CC(C)(C)NC(=S)N/N=C/c1cccnc1,0.037,i,nt,nt,-1,nt
COc1ccc(/C=C/C(=O)C2C(=O)C=C(C)OC2=O)cc1O (stereo unspecified),nt,?,nt,6,1,nt
COc1cccc(C(=O)NCc2n[nH]c(=S)n2-c2cccc(C)c2)c1,1.5,i,nt,4,-2,nt
COc1ccc(CNC(=O)C(c2ccco2)N(C(=O)CNS(=O)(=O)c2ccccc2)c2ccccc2C)cc1 (stereo unspecified),-5*,i,-25,4,1,0.045*
CCc1nnc(NS(=O)(=O)c2ccc(N/C=C/C(=O)c3ccc(OC)cc3)cc2)s1,4.1*,i,nt,4,1,0.094
COc1cc(C(=O)Nc2sc3c(c2C#N)CCN(C(C)=O)C3)cc(OC)c1OC,nt,i,nt,6,-2,nt
COc1ccc(-n2c(Cc3cccn3C)nnc2SCC(=O)NCCc2ccccc2)cc1,nt,i,nt,6,2,nt
COc1ccccc1N=C(C)C1=C(O)CC(c2ccccc2)CC1=O (stereo unspecified),8*,i,-163,7,52*,0.082
O=C(Cc1n[nH]c(=O)c2ccccc12)OCC(=O)c1ccc2c(c1)OCCO2,3.6*,i,nt,21*,18,0.083
Cn1c(N2CCCC2)nc2c1c(=O)n(Cc1ccc(F)cc1)c(=O)n2C,-1.7,i,nt,6,-5,nt
CCCCCCCCCCCCOC(=O)C[N+](C)(C)C,-3.8*,i,nt,nt,0,0.048*
SMILES,ROMK mod,HSV replic up,Insulin prom inh,MT stabilize HCS,bCat nuc transl,ROMK retest
CCOC(=O)C1(C)NC(c2ccco2)C2C(=O)N(C)C(=O)C21 (stereo unspecified),0.75,i,nt,3,-2,nt
CCN(CC)C(=O)C1CCCN(c2ccc([N+](=O)[O-])cc2/C=N/NC(=O)c2ccc([N+](=O)[O-])cc2)C1 (stereo unspecified),nt,nt,8,3,nt,?
O=C(Nc1ccccc1)N(C1=NCCCCS1)c1ccccc1,nt,i,nt,2,-2,0.073
CCn1ccnc1CN1CCN(CCC(C)C)C(CCO)C1 (stereo unspecified),0.23,i,nt,3,3,nt
CC(NC(=O)c1cnccn1)c1ccc(S(N)(=O)=O)cc1 (stereo unspecified),0.065,i,nt,nt,0,nt
CCOC(=O)c1c(C)n(-c2ccccc2)c2ccc(O)c(CN(C)C)c12,-1.8*,i,nt,4,-2,?
COc1ccc(CCN2C(=O)CC(N3CCN(C/C=C/c4ccccc4)CC3)C2=O)cc1OC (stereo unspecified),-0.075,i,nt,nt,0,nt
O=[N+]([O-])c1ccccc1S(=O)(=O)n1nnc2ccccc21,nt,i,43,2,4,nt
